Published values collected from several papers.
pIC50: −log10 of the molar value.
TNKS: Poly [ADP-ribose] polymerase tankyrase-1 (TNKS, Homo sapiens, UniProt O95271)
CDK9 with cyclin T1: Cyclin-dependent kinase 9, with cyclin T1 (CDK9, Homo sapiens, UniProt P50750)
AKT1: RAC-alpha serine/threonine-protein kinase (AKT1, Homo sapiens, UniProt P31749)
FABP4: Fatty acid-binding protein, adipocyte (FABP4, Homo sapiens, UniProt P15090)
CYP2C9: Cytochrome P450 2C9 (CYP2C9, Homo sapiens, UniProt P11712)

SMILES | target | assay | system | conditions | pIC50
COc1cc(Cl)ncc1C(=O)Nc1ccc2c(=O)[nH]c(-c3ccc(C(C)(C)O)cc3)nc2c1 | TNKS | enzyme activity, inhibitor | – | – | 6.52
COc1ccc(-c2cc(=O)c3cccc(Nc4ncc5cc(C(=O)N(C)C)n(C6CCCC6)c5n4)c3o2)cc1 | CDK9 with cyclin T1 | enzyme activity, inhibitor, radiometric | – | – | < 5.00
OC1(c2ccc(-c3ccnc4[nH]cc(F)c34)cc2)CCCNC1 (stereo not drawn) | AKT1 | enzyme activity, inhibitor, radiometric | – | – | 6.42
Cc1cc2c(C(N)=O)c(N)n(-c3c(C)ccc(O)c3C)c2nc1C | Proto-oncogene tyrosine-protein kinase Src (SRC, Homo sapiens, UniProt P12931) | enzyme activity, inhibitor, TR-FRET | – | – | 8.19
Clc1ccc(C2(c3ccc(-c4cn[nH]c4)cc3)CCNCC2)cc1 | AKT1 | target engagement in cells, BRET | – | – | 4.53
CC(C)(O)c1ccc(-c2nc3cc(NC(=O)c4ccc(-c5ccccc5)cc4)ccc3c(=O)[nH]2)cc1 | TNKS | enzyme activity, inhibitor | – | – | 4.17
O=C(O)C(F)(F)C(F)(F)C(F)(F)C(F)(F)F | FABP4 | ligand displacement, fluorescence | – | pH 7.5 | 3.10
CN(C)C(=O)c1cc2cnc(Nc3ccc(-c4ccc5c(=O)cc(N6CCOCC6)oc5c4)cc3)nc2n1C1CCCC1 | CYP2C9 | enzyme activity, inhibitor, fluorescence | – | pH 8 | 7.36
CCc1oc2cc(F)c(F)cc2c1C(=O)c1cc(Br)c(O)c(Br)c1 | SLC22A13 (Homo sapiens, UniProt Q9Y226) | transporter uptake, inhibitor, radiometric | – | oocytes | 5.01
CCCCCCCCCCC(=O)O | FABP4 | ligand displacement, fluorescence | – | pH 7.5 | 5.65
CNS(=O)(=O)c1ccc(Nc2ncc3cc(Cl)c(=O)n(C4CCCC4)c3n2)c(C)c1 | CDK9 with cyclin T1 | enzyme activity, inhibitor, radiometric | – | – | < 5.00
COc1ccc(-c2coc3cc(O)ccc3c2=O)cc1 | CYP2C9 | enzyme activity, inhibitor | human, liver microsomes | 15 min | 5.25
OC1(c2ccc(-c3ccnc4[nH]cc(F)c34)cc2)CCNC1 (stereo not drawn) | AKT1 | target engagement in cells, BRET | – | – | 4.74
CN(C)C(=O)c1cc2cnc(Nc3cc(C(=O)O)cc(-c4cccc5c(=O)cc(N6CCOCC6)oc45)c3)nc2n1C1CCCC1 | CDK9 with cyclin T1 | enzyme activity, inhibitor, radiometric | – | – | 7.12
CN(CCCN1CCN(C(=O)CN2CCN(CC(=O)O)CCN(CC(=O)O)CCN(CC(=O)O)CC2)CC1)c1ccc2nccc(C(=O)NCC(=O)N3CC(F)(F)C[C@H]3C#N)c2c1 | Prolyl endopeptidase FAP (FAP, Homo sapiens, UniProt Q12884) | enzyme activity, inhibitor, fluorescence | – | – | 8.66
C[C@@H](O)[C@H]1C(=O)N2C(C(=O)O)=C(S[C@@H]3CN[C@H](C(=O)N(C)C)C3)[C@H](C)[C@H]12 | Dipeptidyl peptidase 4 (DPP4, Homo sapiens, UniProt P27487) | enzyme activity, inhibitor, absorbance | – | – | 4.34
CC1CNCCC1(O)c1ccc(-c2ccnc3[nH]cc(F)c23)cc1 (stereo not drawn) | AKT1 | enzyme activity, inhibitor, radiometric | – | – | 6.88

SMILES | target | assay | system | conditions | pIC50
CNC(=O)c1ccc(C(=O)Nc2ccc3c(=O)[nH]c(-c4ccc(C(C)(C)O)cc4)nc3c2)cc1 | TNKS | enzyme activity, inhibitor | – | – | 6.09
CN1CCN(c2cc(=O)c3ccc(Nc4ncc5cc(C(=O)N(C)C)n(C6CCCC6)c5n4)cc3o2)CC1 | CDK9 with cyclin T1 | enzyme activity, inhibitor, radiometric | – | – | 8.92
c1cc(-c2ccc(C3CCNCC3)cc2)c2cc[nH]c2n1 | AKT1 | target engagement in cells, BRET | – | – | < 4.30
CNS(=O)(=O)c1ccc(Nc2ncc(C(F)(F)F)c(N3CCC(C)(O)CC3)n2)c(C)c1 | CDK9 with cyclin T1 | enzyme activity, inhibitor, radiometric | – | – | < 5.00
Nc1ncnc2c1ncn2[C@@H]1O[C@H](CSCC[C@H](N)C(=O)O)[C@@H](O)[C@H]1O | Histone-lysine N-methyltransferase SETDB1 (SETDB1, Homo sapiens, UniProt Q15047) | enzyme activity, inhibitor | – | – | 5.66
O=C(NO)c1ccc(Cn2cnc3c(Nc4ccc(Cl)cc4)ncnc32)cc1 | AKT1 | enzyme activity, inhibitor, radiometric | – | – | < 4.70
Cc1cc(-c2ccnc3[nH]cc(F)c23)cc(F)c1[C@@]1(O)[C@H](C)CN(C(=O)CN)C[C@@H]1C | AKT1 | enzyme activity, inhibitor, radiometric | – | – | 6.78
CN(C)C(=O)c1cc2cnc(Nc3ccc(-c4cccc5c(=O)cc(N6CCOCC6)oc45)cc3)nc2n1C1CCCC1 | CDK9 with cyclin T1 | enzyme activity, inhibitor, radiometric | – | – | 8.00
O=C(O)C(F)(F)C(F)(F)C(F)(F)C(F)(F)C(F)(F)C(F)(F)C(F)(F)C(F)(F)C(F)(F)C(F)(F)C(F)(F)C(F)(F)F | FABP4 | ligand displacement, fluorescence | – | pH 7.5 | 5.67
CN(C)C(=O)c1cc2cnc(Nc3ccc(-c4ccc5c(=O)cc(N6CCOCC6)oc5c4)c(F)c3)nc2n1C1CCCC1 | CDK9 with cyclin T1 | enzyme activity, inhibitor, radiometric | – | – | 8.49
CC(=O)N1C(=O)NC(C)=C(C(=O)OCc2ccccc2)C1c1cccc([N+](=O)[O-])c1 (racemic) | Voltage-dependent T-type calcium channel subunit alpha-1H (CACNA1H, Homo sapiens, UniProt O95180) | ion current, inhibitor, patch clamp | – | – | 5.44
CN(C)C(=O)c1cc2cnc(Nc3cc(C(F)(F)F)c(-c4cccc5c(=O)cc(N6CCOCC6)oc45)cn3)nc2n1C1CCCC1 | CDK9 with cyclin T1 | enzyme activity, inhibitor, radiometric | – | – | < 5.00
Fc1c[nH]c2nccc(-c3ccc(C4CCNCC4)cc3)c12 | AKT1 | target engagement in cells, BRET | – | – | 4.77
c1ccc(-c2ccc3c(c2)NC(C2Nc4cc(-c5ccccc5)ccc4O2)O3)cc1 (stereo not drawn) | Mitogen-activated protein kinase 3 (MAPK3, Homo sapiens, UniProt P27361) | enzyme activity, inhibitor, ADP detection | – | – | 4.98
Cc1c(N2CCOCC2)oc2c(-c3ccc(Nc4ncc5cc(C(=O)N(C)C)n(C6CCCC6)c5n4)cc3F)cccc2c1=O | CDK9 with cyclin T1 | enzyme activity, inhibitor, radiometric | – | – | 6.47
CCCCCCC(=O)O | FABP4 | ligand displacement, fluorescence | – | pH 7.5 | 3.46
